In data set [1] the target is Vascular endothelial growth factor receptor 2 (Homo sapiens, UniProt P35968). The data set is described as follows: Inhibition of VEGFR2. The method in brief:
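GST-fused VEGFR-2/KDR catalytic domain from baculovirus-infected Sf9 cells, glutathione-agarose purified, 5 nM. Buffer: 60 mM Hepes pH 7.5, 3 mM MgCl2, 3 mM MnCl2, 1.2 mM β-mercaptoethanol, 0.1 mg/mL BSA, 3 µM vanadate. Mg-ATP at 2× Km. Enzyme, inhibitor and ATP were first combined for 4 min on ice. Reaction ran on immobilized poly(Glu4,Tyr) at 30 °C for 10 min and was stopped with EDTA. DELFIA Eu-anti-phosphotyrosine read-out. Seven concentrations in triplicate; IC50 from a 4-parameter fit.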

The test system of data set [2] is HCT-116. The data set is described as follows: Antitumor activity against human HCT116 cells by MTT assay. On the technique in general: Tetrazolium dyes change colour on reduction, which living cells bring about.
Data set [3] addresses 3-phosphoinositide-dependent protein kinase 1 (Homo sapiens) (UniProt O15530). Put plainly: Inhibition of PDK1. The following applies: concentration not given here.
For data set [4], the target named is Serine/threonine-protein kinase haspin (Homo sapiens) (UniProt Q8TF76). Put plainly: Inhibition of haspin. The following applies: concentration not given here. The method in brief: (§1)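 Outsourced kinase panel of 23 enzymes (Millipore KinaseProfiler); single test concentration of 0.1 µM; percent inhibition of kinase activity reported.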
For data set [5], the system named is Rattus norvegicus. The data set is described as follows: Cmax in rat at 5 mg/kg, po. It is filed as ADME, organism-based. Set-up: dose 5 mg/kg, route oral. The note with it: in vivo.
The target in data set [6] is LIM domain kinase 1 (Homo sapiens) (UniProt P53667). Put plainly: Inhibition of LIMK1. The note with it: concentration not given here. The method in brief:
as §1

Data set [7] concerns the target Serine/threonine-protein kinase Chk1 (Homo sapiens) (UniProt O14757). The data set is described as follows: Inhibition of CHK1. The note with it: concentration not given here. The method in brief:
as §1

The target in data set [8] is Inhibitor of nuclear factor kappa-B kinase subunit beta (Homo sapiens) (UniProt O14920). Put plainly: Inhibition of IKK-beta. The following applies: concentration not given here. The method in brief:
as §1

In data set [9] the target is Dual specificity mitogen-activated protein kinase kinase 1 (Homo sapiens) (UniProt Q02750). Put plainly: Inhibition of MEK1. The note with it: concentration not given here. The method in brief:
as §1

Data set [10] in a line: Tmax in rat at 5 mg/kg, po. The note with it: in vivo. Set-up: dose 5 mg/kg, route oral. It is filed as ADME, organism-based.
The nature of data set [11]: Oral bioavailability in rat at 5 mg/kg, po. Format: ADME, organism-based. The following applies: in vivo.
In data set [12] the target is ALK tyrosine kinase receptor (Homo sapiens) (UniProt Q9UM73). Put plainly: Inhibition of ALK. The following applies: concentration not given here. In short, it runs like this: as §1
Data set [13] in a line: Volume of distribution at steady state in rat at 2.5 mg/kg, iv and 5 mg/kg, po. The following applies: in vivo, read-out: Vdss. Format: ADME, organism-based.
Data set [14] deals with Glycogen synthase kinase-3 beta (Homo sapiens) (UniProt P49841). Put plainly: Inhibition of GSK3-beta. The following applies: concentration not given here. The method in brief:
as §1

For data set [15], the target named is Cytoplasmic tyrosine-protein kinase BMX (Homo sapiens) (UniProt P51813). The data set is described as follows: Inhibition of BMX. The note with it: concentration not given here. The method in brief: as §1
For data set [16], the target named is Receptor-type tyrosine-protein kinase FLT3 (Homo sapiens) (UniProt P36888). Put plainly: Inhibition of FLT3. The note with it: concentration not given here. In short, it runs like this: as §1
In data set [17] the target is Tyrosine-protein kinase JAK3 (Homo sapiens) (UniProt P52333). Put plainly: Inhibition of JAK3. The note with it: concentration not given here. In short, it runs like this: as §1
Data set [18] addresses T1, Hepatocyte growth factor receptor (Homo sapiens, UniProt P08581). The data set is described as follows: Inhibition of c-Met phosphorylation in human MKN45 cells. Format: cell-based, MKN-45.
In data set [19] the target is RAC-alpha serine/threonine-protein kinase (Homo sapiens) (UniProt P31749). Put plainly: Inhibition of PKBalpha. The following applies: concentration not given here. In short, it runs like this:
as §1

Data set [20] addresses T1, Hepatocyte growth factor receptor. The data set is described as follows: Inhibition of c-Met.
Data set [21] deals with Angiopoietin-1 receptor (Homo sapiens) (UniProt Q02763). Put plainly: Inhibition of Tie2. The note with it: concentration not given here. The method in brief:
as §1

Data set [22] addresses Proto-oncogene tyrosine-protein kinase receptor Ret (Homo sapiens) (UniProt P07949). The data set is described as follows: Inhibition of Ret. The following applies: concentration not given here. The method in brief:
as §1

Data set [23] concerns the target Mast/stem cell growth factor receptor Kit (Homo sapiens) (UniProt P10721). Put plainly: Inhibition of cKit. The following applies: concentration not given here. In short, it runs like this: as §1
Data set [24] has as its target Ephrin type-B receptor 4 (Homo sapiens) (UniProt P54760). The data set is described as follows: Inhibition of EphB4. The following applies: concentration not given here. In short, it runs like this: as §1
For data set [25], the target named is Serine/threonine-protein kinase pim-1 (Homo sapiens) (UniProt P11309). Put plainly: Inhibition of PIM1. The note with it: concentration not given here. The method in brief: as §1
Data set [26] can be described thus: Clearance in rat at 2.5 mg/kg, iv and 5 mg/kg, po. Format: ADME, organism-based. The following applies: in vivo.
Data set [27] is described as follows: Half life in rat at 2.5 mg/kg, iv. Set-up: dose 2.5 mg/kg, route intravenous. Format: ADME, organism-based. The note with it: in vivo.
Data set [28] has as its target Focal adhesion kinase 1 (Homo sapiens) (UniProt Q05397). The data set is described as follows: Inhibition of FAK. The note with it: concentration not given here. The method in brief:
as §1

In data set [29] the target is Phosphatidylinositol 4,5-bisphosphate 3-kinase catalytic subunit beta isoform (Homo sapiens) (UniProt P42338). Put plainly: Inhibition of PI3Kbeta. The following applies: concentration not given here. In short, it runs like this:
as §1

Data set [30] concerns the target Macrophage-stimulating protein receptor (Homo sapiens, UniProt Q04912). The data set is described as follows: Inhibition of TPR-tagged RON catalytic domain expressed in HEK293 cells. Format: cell-based.
For data set [31], the target named is RAF proto-oncogene serine/threonine-protein kinase (Homo sapiens) (UniProt P04049). Put plainly: Inhibition of c-Raf. The following applies: concentration not given here. In short, it runs like this:
as §1

pIC50: −log10 of the molar value.

For orientation: pIC50 means the negative decadic logarithm of the IC50, by convention in mol/L. The compound `Cn1cnc(-c2cc3nccc(Oc4ccc(NC(=O)N5CCN(c6ccccc6)C5=O)cc4F)c3s2)c1` had a negative logarithm of the IC50 (pIC50) in data set [1] of 8.00. For the same compound, the IC50 result in data set [2] (hct-116) is on record as “Not Active”.
The compound `CS(=O)(=O)CCNCc1ccc(-c2cc3nccc(Oc4ccc(NC(=O)c5cnn(-c6ccccc6)c5C(F)(F)F)cc4F)c3s2)cc1` gave a negative logarithm of the IC50 (pIC50) in [1] of 5.96.
Usually inhibition stands for the percentage by which the read-out fell short of the control. A lower inhibition goes with a weak effect. For orientation: Tmax means the time at which the peak concentration occurs. A word on the bioavailability: it is the share of a dose that reaches the circulation, judged against a reference dose that is usually intravenous. Lower therefore signals poor availability. Broadly, the half-life is the time in which the quantity being followed falls by half. Read a high half-life as slow loss. As for `Cn1cnc(-c2cc3nccc(Oc4ccc(NC(=O)c5cnn(-c6ccccc6)c5C(F)(F)F)cc4F)c3s2)c1`, the inhibition in [3], in [4], in data set [6], in [7], in [8] and in data set [9] was below 40% throughout. The inhibition in [12] is below 40%; in data set [14], below 40%; in data set [15], below 40%; in [16], 96%; in [17] it was below 40%; in data set [19], below 40%. Besides, the inhibition in data set [21], in [22], in data set [23], in [24], in data set [25] and in data set [28] was below 40% in each case. Besides, the inhibition in data set [29] and in data set [31] was below 40% in each case. In [5], this compound showed a Cmax normalised of 0.25 µM/mg/kg. For the same compound, in data set [10], the time of peak concentration (Tmax) was 6 h. In addition, in [11], the bioavailability is above 30%. Moreover, the Vd in data set [13] is 2.4 L/kg. Further, the pIC50 in [1] was below 5.00; in [18] it was 6.30; in data set [20] it was 6.82; in [2] (Homo sapiens, HCT-116), 7.10; in data set [30], 7.30. The compound further had a clearance in data set [26] of 10.5 mL/min/kg. This compound showed a half-life in data set [27] of 2.7 h.
With `COc1cc2nccc(Oc3ccc(NC(=O)c4cnn(-c5ccccc5)c4C(F)(F)F)cc3F)c2cc1OC`, the pIC50 in data set [1] was below 5.70.
`COCCNC(=O)c1ccc(-c2cc3nccc(Oc4ccc(NC(=O)c5cnn(-c6ccccc6)c5C(F)(F)F)cc4F)c3s2)nc1` gave a negative-log IC50 (pIC50) in data set [1] of 5.28.
Same read-out and setting: for `CN(C)C(=O)c1ccc(-c2cc3nccc(Oc4ccc(NC(=O)c5cnn(-c6ccccc6)c5C(F)(F)F)cc4F)c3s2)nc1` the value was 5.60; for `Cc1c(C(=O)Nc2ccc(Oc3ccnc4cc(-c5cn(C)cn5)sc34)c(F)c2)cnn1-c1ccccc1`, 5.70.
With `CNC(=O)c1cc(Oc2ccc(NC(=O)c3cnn(-c4ccccc4)c3C(F)(F)F)cc2F)ccn1`, the negative-log IC50 (pIC50) in data set [1] is below 4.70; in data set [20] it was below 4.82; in data set [30], below 5.00.
Turning to `CCCc1c(C(=O)Nc2ccc(Oc3ccnc4cc(-c5cn(C)cn5)sc34)c(F)c2)cnn1-c1ccccc1`, in [1], the negative-log IC50 (pIC50) was 5.72.
`Cn1ccnc1-c1cc2nccc(Oc3ccc(NC(=O)c4cnn(-c5ccccc5)c4C(F)(F)F)cc3F)c2s1`: the negative-log IC50 (pIC50) in data set [1] is 5.85.
`COC[C@H](C)N(Cc1ccc(-c2cc3nccc(Oc4ccc(NC(=O)c5cnn(-c6ccccc6)c5C(F)(F)F)cc4F)c3s2)cc1)C(C)=O`: the negative logarithm of the IC50 (pIC50) in [1] was 5.60.
Still for that read-out and setting: under `Cn1cnc(-c2cc3nccc(Oc4ccc(NC(=O)c5cnn(C(C)(C)C)c5C(F)(F)F)cc4F)c3s2)c1` stands 5.52; under `CC(=O)N1CC=C(c2cc3nccc(Oc4ccc(NC(=O)c5cnn(-c6ccccc6)c5C(F)(F)F)cc4F)c3s2)CC1`, 5.85.
In turn, `Cn1cnc(-c2cc3nccc(Oc4ccc(NC(=O)c5cnn(-c6ccccc6)c5)cc4F)c3s2)c1` showed a pIC50 in [1] of 5.85.
In data set [1], `CN(C)[C@H]1CCN(C(=O)c2ccc(-c3cc4nccc(Oc5ccc(NC(=O)c6cnn(-c7ccccc7)c6C(F)(F)F)cc5F)c4s3)cc2)C1` gave a negative-log IC50 (pIC50) of 6.00.
Same read-out and setting: for `CN(C)C(=O)c1ccc(-c2cc3nccc(Oc4ccc(NC(=O)c5cnn(-c6ccccc6)c5C(F)(F)F)cc4F)c3s2)cc1` the value was 5.85; for `CN(C)CCN(C)C(=O)c1ccc(-c2cc3nccc(Oc4ccc(NC(=O)c5cnn(-c6ccccc6)c5C(F)(F)F)cc4F)c3s2)cc1`, 6.15.
Consider `Cn1cnc(-c2cc3nccc(Oc4ccc(NC(=O)c5cnn(-c6ccccc6)c5N)cc4F)c3s2)c1`, for which the figures for the negative logarithm of the IC50 (pIC50) in [1], in data set [20] and in data set [30] were 6.10, 6.74 and below 6.00, respectively.
With `Cn1cnc(-c2cc3nccc(Oc4ccc(NC(=O)c5cnn(C)c5C(F)(F)F)cc4F)c3s2)c1`, the negative logarithm of the IC50 (pIC50) in data set [1] is 6.15; in data set [20], 7.22; in data set [30], below 6.00.

(Values after ChEMBL document CHEMBL1157925, “Identification of a novel series of potent RON receptor tyrosine kinase inhibitors” (Bioorg Med Chem Lett, 2010).)
